Compound activity (PubChem)
The list is not random: actives were taken first. Their share in the collection is about 4%.
WT yeast gro inh – growth inhibition of WT strain, primary screen, mitochondrial fusion inhibitor project, WT and mutant strains, chemical genetic; mitochondrial fusion phenotypic screen; hit rate 2.1% among 190,000; inhibition, % at 10 µM; in the data active means inhibition above about 58%; tested in S. cerevisiae
Cl transport mod – KCC2 cotransporter modulators, thallium flux, primary screen, cell-based, HEK293 KCC2, FluoZin-2 fluorescence, MLSMR | Solute carrier family 12 member 5 (Homo sapiens), Q9H2X9 | KCC2 cells, thallium flux FluoZin-2 fluorescence | B-score of Tl+ flux slope (higher = more flux/activation; lower = inhibition) at 10 µM | hit rate 2.2% among 190,000 | AID 1456, 2008;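 active means thallium flux slope and its plate-corrected score both differing from the plate sample mean at a set confidence after two filtering rounds, in either direction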;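 further: slope of fluorescence scaled to starting intensity during 10 to 20 s after thallium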
MT stabilizer – microtubule stabilizers in HeLa cells, primary screen, imaging, high-content imaging | HeLa tubulin immunostaining HCS, 24 h; share of cells brighter than vehicle mean+2SD | % tubulin-high responders, % at 10 µM | hit rate 0.83% among 200,000;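 active means plate Z-score above 3 for both tubulin-high and condensed-nucleus cell shares, with cell loss under 80%, at 10 µM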;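 further: anti alpha tubulin signal scored within the nucleus-defined area of each cell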
bCat nuc transl – modulators of beta-catenin nuclear translocation, primary screen, imaging, HeLa cells, immunofluorescence, high-content. hit rate 0.3% among 190,000. nuclear translocation activity, % at 5 µM. AID 1665, 2009;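 active means nuclear translocation activity above 50% at 5 µM, with a well cell count of 50 or more; inconclusive means wells under 50 cells across six images, flagged as toxic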;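 further: per-cell ratio of nuclear to cytoplasmic median beta-catenin stain intensity; plate controls were DMSO negative control for no effect and GSK-3 inhibitor IX positive control for full effect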
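Signal – beta-catenin immunofluorescence imaging with DAPI · Test system – human HeLa cell line · Dosing – 5 µM primary single dose, 0.1% DMSO, 0.02–20 µM confirmation series · Measure – % activation, nuclear-to-cytoplasmic median beta-catenin signal ratio per cell · Incubation – 24 h compound exposure at 37°C, 5% CO2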
Pf gametocyte – late stage P. falciparum gametocyte viability inhibitors, primary screen, ATP luminescence, HTS | inhibition, % at 10.9 µM | hit rate 0.065% among 150,000 | P. falciparum stage V gametocytes, 24 h;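 active means inhibition above the mean plus 3 SD of compounds within the control limits, set per campaign, cut at about 38% in these data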;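 further: 0% = DMSO wells and 100% = medium only without gametocytes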
KCC2 sec1 – KCC2 modulators in sodium-free buffer, confirmation, cell-based, HEK293 KCC2, thallium flux, secondary assay; AID 1713, 2009; FluoZin2 fluorescence; stronger effect = higher value; shares compounds with Cl transport mod; hit rate 15% among 3,700; normalised thallium flux (F/F0 slope) at 10 µM;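 active means thallium flux slope above the same plate's solvent-only control mean plus 3 SD; inconclusive means the two replicate wells disagree; inactive means no significant difference from solvent-only control wells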
KCC2 bumet counter – thallium flux persisting under bumetanide in KCC2 cells, confirmation, counter-screen for KCC2 modulator project, cell-based, HEK293 KCC2, FluoZin2, secondary assay 3; shares compounds with Cl transport mod; HEK293-KCC2 + bumetanide/ouabain; stronger effect = higher value; normalized thallium flux at 10 µM; hit rate 49% among 3,700; AID 1714, 2009;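 active means thallium entry rate above the same plate's blocked-transporter control wells by more than 3 SD; inconclusive means the two repeat wells disagree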;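 further: raw slope of fluorescence over initial fluorescence between 10 and 20 s after thallium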
KCC2 secondary2 – KCC2 modulators without ouabain present, confirmation, cell-based, HEK293 KCC2, thallium flux, FluoZin2, secondary assay 2 | normalized thallium flux at 10 µM | hit rate 23% among 3,700 | thallium flux FluoZin2 fluorescence; actives lie on both sides; F/F0 rise rate, 10–20 s post-thallium | shares compounds with Cl transport mod;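 active means thallium flux slope more than 3 SD above or below the plate's solvent-only control mean, mostly below; inconclusive means the two repeat wells disagreed; inactive means no significant shift from solvent-only controls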;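 further: raw slope with 0.1% DMSO as baseline and bumetanide as block control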
HEK counter1 – thallium flux modulation in parental HEK cells, confirmation, counter-screen for KCC2 modulator project, cell-based, counterscreen 1; shares compounds with Cl transport mod; HEK293 parental cells, thallium flux FluoZin2, ouabain; baseline-ratio fluorescence slope, 10–20 s after thallium; thallium flux rate (normalised fluorescence) at 10 µM; hit rate 46% among 3,700;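 active means thallium flux rate significantly above the same plate's solvent-only control wells, beyond their mean plus 3 SD; inconclusive means the two replicate wells gave conflicting results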
KCC2 retest ouab – KCC2 inhibitors and activators, ouabain retest, confirmation, HEK-KCC2 cells | shares compounds with Cl transport mod | HEK293-KCC2, thallium flux FluoZin2 fluorescence; bidirectional: low = inhibitor, high = activator | raw Tl+ flux slope (below DMSO = inhibition, above = activation) at 10 µM | hit rate 48% among 3,700;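 active means thallium flux slope beyond 3 SD from same-plate DMSO control mean in most replicates, usually higher, sometimes lower; inconclusive means repeat tests gave conflicting results; inactive means no significant difference from controls in most replicates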;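 further: slope of initial-normalized fluorescence between seconds 10 and 20 after thallium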
HEK counter2 – native HEK Tl+ uptake effects, second counter-screen – HEK cells, counterscreen 2, counter-screen for KCC2 modulator project, confirmation | shares compounds with Cl transport mod | HEK293 parental, thallium flux FluoZin-2 fluorescence slope | thallium flux slope at 10 µM | hit rate 33% among 3,700;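 active means thallium flux slope above the same plate's solvent-control mean plus 3 SD in both duplicate wells; inconclusive means duplicate wells that disagreed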;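 further: run without ouabain in cells lacking the KCC2 cotransporter; slope of fluorescence scaled to its starting value between 10 and 20 s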
Active calls of the source: *; ? = inconclusive; . = not tested or not shown.

SMILES	WT yeast gro inh	Cl transport mod	MT stabilizer	bCat nuc transl	Pf gametocyte	KCC2 sec1	KCC2 bumet counter	KCC2 secondary2	HEK counter1	KCC2 retest ouab	HEK counter2
Cc1ccccc1C(=O)N/N=C1/SCC(=O)N1Cc1ccccc1	-1.8	1.34	1.6	0.7	-8.0	.	.	.	.	.	.
COc1ccc(CCNC(=S)Nc2cccc(C)c2C)cc1	56.3	-0.653	3.5	-2.3	-11.3	.	.	.	.	.	.
CCOc1ccccc1NC(=O)CSc1nnnn1Cc1ccccc1	12.2	-2.64*	3.2	.	.	0.00725	0.00405	0.0279	0.00724	?	0.0094
CC1Cc2nc(SCC(=O)Nc3ccc4c(c3)OCO4)n(CCc3ccccc3)c(=O)c2S1 (stereo not given)	11.7	-3.97*	2.1	-0.5	.	0.00609	0.00562	0.0339	?	0.0171*	0.0115
Cc1ccc(NC(=O)COC(=O)/C=C/c2cccs2)c(C)c1	6.4	-0.359	3.0	.	1.9	.	.	.	.	.	.
C/C(=N\NC(=O)c1ccccc1NC(=O)c1ccc(Cl)cc1)c1ccncc1	98.3	0.918	4.5	-1.4	-3.3	.	.	.	.	.	.
O=C(CSc1nnc(-c2c[nH]c3ccccc23)o1)N1CCCCC1	-16.9	-3.13*	3.8	-4.5	-16.9	0.00858	?	0.0292*	0.00458	0.0205*	0.0116
CNC(=S)N/N=C/c1c(C)cccc1Cl	.	4.4*	.	-2.0	-18.2	0.00936	0.0174*	0.0283	0.00854*	?	0.00966
O=C1/C(=C/C=C/c2ccco2)SC(=S)N1NS(=O)(=O)c1ccccc1	.	6.81*	.	-0.3	7.9	0.00671	0.0142*	0.0318	0.0172*	?	0.0178*
CC(C(=O)N1CCOCC1)n1cc([N+](=O)[O-])cn1 (stereo not given)	9.3	0.352	4.6	2.8	.	.	.	.	.	.	.
Cc1nc2c(-c3ccccc3)c[nH]n2c(=O)c1Cc1ccccc1	-13.1	16.3*	3.1	-2.8	10.2	0.00669	0.025*	0.0362	0.02*	0.0296*	0.0194*
COc1ccc(S(=O)(=O)NC(CC(=O)NCCc2ccccc2)c2ccco2)cc1 (stereo not given)	-2.6	.	1.7	-0.7	.	0.0071	0.00606	0.0335	0.00822	?	0.0103
CCc1cc(C(=O)Cc2ccc(F)cc2)c(O)cc1O	31.8	-1.39	2.6	1.6	4.9	.	.	.	.	.	.
CSc1nc(C)cc(Oc2ccc(OCCOc3ccccc3)nn2)n1	3.1	-5.9*	3.0	0.1	1.2	0.00805	0.00571	0.0295	0.00645	0.0161*	0.00981
C=CCN(CC=C)C(=O)Nc1cc(OC)ccc1OC	.	0.875	.	-2.0	.	.	.	.	.	.	.
COc1cccc(Nc2ccc(-n3ccnc3)nn2)c1	34.0	-0.588	4.5	2.3	9.6	.	.	.	.	.	.
CCNC(=S)NN=C1c2ccccc2-c2ccccc21	14.8	33.8*	3.7	0.0	14.4	0.0178*	0.0506*	0.0333	0.0672*	0.0469*	0.0163*
Cc1cccc(-n2cc(-c3ccc([N+](=O)[O-])cc3)[nH]c2=S)c1	-13.6	5.14*	6.4	7.3	-25.7	?	0.0168*	0.0326	0.0188*	0.0278*	0.0152*
C=C/C(C)=C/CC1C(=C)CCC2C(C)(C(=O)O)CCCC12C (stereo not given)	.	2.3*	.	0.1	.	0.00681	0.00922*	0.0311	0.0117*	?	0.0145*
COc1ccc(OC)c(NC(=O)c2ccc3c(c2)OCO3)c1	.	.	.	.	7.0	.	.	.	.	.	.
S=c1[nH]nc(COc2ccccc2)n1/N=C/C=C/c1ccccc1	70.7*	12.3*	4.6	-0.8	30.0	0.0135*	0.139*	0.0341	0.0209*	0.0563*	?
O=C(NCc1ccccc1)c1ccc(Br)o1	-12.2	-0.0817	4.1	.	17.1	.	.	.	.	.	.
CCCCCCCCCC(=O)NNC(=O)c1c(O)c2ccccc2n(CC)c1=O	-0.1	5.23*	3.0	0.1	8.9	0.00643	0.0156*	0.03	0.0162*	0.0244*	0.0148*
O=C(CCCc1nc2ccccc2s1)NCc1ccc(F)cc1	-2.0	-3.95*	1.1	.	20.3	0.0139*	0.0183*	0.034	0.0118*	0.0227	0.0124*
CC(C)C[C@H](NC(=O)c1nc[nH]c1C(=O)N1CCN(c2ccccc2)CC1)C(=O)OCc1ccccc1	.	-1.45	.	-0.8	-18.5	.	.	.	.	.	.
SMILES	WT yeast gro inh	Cl transport mod	MT stabilizer	bCat nuc transl	Pf gametocyte	KCC2 sec1	KCC2 bumet counter	KCC2 secondary2	HEK counter1	KCC2 retest ouab	HEK counter2
O=C(CSc1nnc(-c2ccccc2Br)o1)N1CCc2ccccc2C1	7.5	-5.43*	3.2	0.0	.	0.0152	0.00311	0.0214*	?	0.0108*	0.00886
O=C(NCc1ccc(-c2nc3ccccc3s2)cc1)c1ccco1	15.4	0.614	1.8	1.9	2.2	.	.	.	.	.	.
CCOC(=O)N1CCN(C(=O)c2ccc3c(=O)n(CCC4=CCCCC4)c(=S)[nH]c3c2)CC1	4.0	.	4.0	-0.9	.	.	.	.	.	.	.
O=C(CCCn1c(=S)[nH]c2cc3c(cc2c1=O)OCO3)N1CCN(c2ccccc2)CC1	22.4	-1.76	1.3	-1.8	-37.1	.	.	.	.	.	.
Cc1cc(C)c2nc(N3CCC(C(=O)N4CCCC4)CC3)sc2c1	25.8	.	1.7	-1.3	-41.5	?	0.00573	0.0339	0.00408	0.0148*	0.0113
O=[N+]([O-])c1ccc(-c2cnc[nH]2)cc1	.	-0.339	.	-0.3	-8.3	.	.	.	.	.	.
Cc1nn2c([nH]c(=O)c3ccccc32)c1C=O	15.0	3.39*	2.6	-2.4	.	0.01	0.01*	0.0322	?	?	0.00914
CCCc1nc(C(C)(C)O)c(C(=O)O)n1Cc1ccc(-c2ccccc2-c2nn[nH]n2)cc1	-6.5	0.748	.	-1.4	.	.	.	.	.	.	.
CCCn1nc(C(=O)OCC(=O)c2ccccc2)c2ccccc2c1=O	-12.7	-1.58	2.0	-3.7	-10.0	.	.	.	.	.	.
O=C(NNc1nc(-c2ccccc2)cs1)c1cccs1	.	-3.77*	.	-1.2	3.0	0.0092	0.00719	0.0258*	0.00419	0.0149*	0.0113
